In brackets after ≈: the same amount, converted by molar mass.
Assays:
[1] = tested on: Mycobacterium tuberculosis; assay: Antituberculosis activity against Mycobacterium tuberculosis H37Rv; format: functional
Method in brief: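 Agar dilution on 7H11 plates with drug-susceptible and drug-resistant M. tuberculosis H37Rv strains grown in Middlebrook 7H9 broth. Frozen stocks (-80 °C) diluted to about 10⁶ CFU/mL and spotted with a multipoint inoculator onto drug-containing plates. Drugs dissolved in DMSO and serially diluted 2-fold in DMSO. Read-out: MIC.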

[2] = tested on: Mycobacterium tuberculosis; assay: Reduction in log CFU of Mycobacterium tuberculosis Kurono infected in mouse lung at 5 mg/kg, po after 10 days; format: functional
Method in brief: (§1)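 Mice weighing 20-25 g infected intravenously via tail vein with 10⁴ CFU of M. tuberculosis Kurono. Oral dosing once daily at 0.5-50 mg/kg for 10 days (n = 2), starting the day after infection. Sacrificed on day 11; lungs homogenised and dilution-plated on 7H11 agar at 37 °C for 14 days. Mean log CFU reduction calculated against untreated controls.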

[3] = tested on: Mycobacterium tuberculosis; assay: Reduction in log CFU of Mycobacterium tuberculosis Kurono infected in mouse lung at 50 mg/kg, po relative to control; format: functional; method in brief: as §1
[4] = tested on: Mycobacterium tuberculosis; assay: Reduction in log CFU of Mycobacterium tuberculosis Kurono infected in mouse lung at 0.5 mg/kg, po after 10 days; format: functional; method in brief: as §1
[5] = tested on: Mycobacterium tuberculosis; assay: Reduction in log CFU of Mycobacterium tuberculosis Kurono infected in mouse lung at 10 mg/kg, po after 10 days; format: functional; method in brief: as §1
[6] = tested on: Mycobacterium tuberculosis; assay: Decrease in Mycobacterium tuberculosis count in mouse pulmonary; format: functional, organism-based
Method in brief: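 ICR male mice (20-25 g) infected intravenously via tail vein with 10⁴ CFU of M. tuberculosis Kurono. Dosed orally once daily as a 5% gum arabic suspension for 28 days (n = 6), starting the day after infection. Sacrificed on day 29; lung homogenates plated on 7H11 agar at 37 °C for 14 days. Counts compared with untreated controls.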

Structure (SMILES)	MIC [1]	Activity [3]	also measured
CO[C@H]1/C=C/O[C@@]2(C)Oc3c(C)c(O)c4c(O)c(c(/C=N/N5CCN(C)CC5)c(O)c4c3C2=O)NC(=O)/C(C)=C\C=C\[C@H](C)[C@H](O)[C@@H](C)[C@@H](O)[C@@H](C)[C@H](OC(C)=O)[C@@H]1C [RIFAMPIN]	0.1 µg/mL (≈ 0.122 µM)		Activity [2]: 0.5
COc1ccc(OC[C@@]2(C)Cn3cc([N+](=O)[O-])nc3O2)cc1	0.05 µg/mL (≈ 0.164 µM)	0.72	
C[C@]1(COc2ccc(C(F)(F)F)cc2)Cn2cc([N+](=O)[O-])nc2O1	0.2 µg/mL (≈ 0.583 µM)	>4.4	
C[C@]1(COc2ccc(N3CCC(Oc4cccc(OC(F)(F)F)c4)CC3)cc2)Cn2cc([N+](=O)[O-])nc2O1	0.024 µg/mL (≈ 0.0449 µM)	>4.4	
C[C@]1(COc2ccc(N3CCC(Oc4ccc(C(F)(F)F)cc4)CC3)cc2)Cn2cc([N+](=O)[O-])nc2O1	0.012 µg/mL (≈ 0.0231 µM)	2.2	
C[C@]1(COc2ccc(N3CCSCC3)cc2)Cn2cc([N+](=O)[O-])nc2O1	0.78 µg/mL (≈ 2.07 µM)	0	
C[C@]1(COc2ccc(Cl)cc2)Cn2cc([N+](=O)[O-])nc2O1	0.024 µg/mL (≈ 0.0775 µM)	>3.1	
C[C@]1(COc2ccc(N3CCC(Oc4ccccc4)CC3)cc2)Cn2cc([N+](=O)[O-])nc2O1	0.39 µg/mL (≈ 0.866 µM)	2.8	
C[C@]1(COc2ccc(N3CCC(Oc4ccc(Cl)cc4)CC3)cc2)Cn2cc([N+](=O)[O-])nc2O1	0.05 µg/mL (≈ 0.103 µM)	2.2	
C[C@]1(COc2ccc(N3CCCCC3)cc2)Cn2cc([N+](=O)[O-])nc2O1	0.78 µg/mL (≈ 2.18 µM)	1.9	
C[C@]1(COc2ccc(N3CCC(Oc4ccc(OC(F)(F)F)cc4)CC3)cc2)Cn2cc([N+](=O)[O-])nc2O1 [DELAMANID]	0.006 µg/mL (≈ 0.0112 µM)	>3.8	Activity [4]: 2.5; Activity [5]: >4.4; Activity [6]: Dose-dependent effect
O=[N+]([O-])c1cn2c(n1)OC(COCCc1ccccc1)C2 (centres undefined)	1.56 µg/mL (≈ 5.39 µM)		
O=[N+]([O-])c1cn2c(n1)OC(COC/C=C/c1ccccc1)C2 (centres undefined)	12.5 µg/mL (≈ 41.5 µM)		
O=[N+]([O-])c1cn2c(n1)OC(COCc1ccccc1)C2 (centres undefined)	3.13 µg/mL (≈ 11.4 µM)		
C[C@]1(COc2ccc(N3CCC(Oc4ccccc4OC(F)(F)F)CC3)cc2)Cn2cc([N+](=O)[O-])nc2O1	0.39 µg/mL (≈ 0.73 µM)	3	
C[C@]1(COc2ccc(N3CCC(Oc4ccc(F)cc4)CC3)cc2)Cn2cc([N+](=O)[O-])nc2O1	0.39 µg/mL (≈ 0.832 µM)	2.2	
C[C@]1(COc2ccccc2)Cn2cc([N+](=O)[O-])nc2O1	0.05 µg/mL (≈ 0.182 µM)	2	
COc1ccc(OC2CCN(c3ccc(OC[C@@]4(C)Cn5cc([N+](=O)[O-])nc5O4)cc3)CC2)cc1	0.39 µg/mL (≈ 0.812 µM)	0.1	
Cc1ccc(OC[C@@]2(C)Cn3cc([N+](=O)[O-])nc3O2)cc1	0.012 µg/mL (≈ 0.0415 µM)	2.9	
C[C@]1(COc2ccc(N3CCOCC3)cc2)Cn2cc([N+](=O)[O-])nc2O1	0.78 µg/mL (≈ 2.16 µM)	1.3	
CC1(COc2ccccc2)Cn2cc([N+](=O)[O-])nc2O1 (centres undefined)	0.1 µg/mL (≈ 0.363 µM)		
C[C@@]1(COc2ccccc2)Cn2cc([N+](=O)[O-])nc2O1	3.13 µg/mL (≈ 11.4 µM)		
C[C@]1(COc2ccc(OC(F)(F)F)cc2)Cn2cc([N+](=O)[O-])nc2O1	0.2 µg/mL (≈ 0.557 µM)	>3.6	Activity [4]: 0.4; Activity [5]: 3
Cc1ccc(OC2CCN(c3ccc(OC[C@@]4(C)Cn5cc([N+](=O)[O-])nc5O4)cc3)CC2)cc1	0.78 µg/mL (≈ 1.68 µM)	0.6	
C[C@]1(COc2ccc(N3CC[S+]([O-])CC3)cc2)Cn2cc([N+](=O)[O-])nc2O1	6.25 µg/mL (≈ 15.9 µM)		
